Active and inactive are the calls of the source. The rule behind the calls is not given here.
Key:
CHO [1] = assay: Induction of autophagy in CHO cells expressing GFP-LC3 assessed as GFP-LC3-2 accumulation at 25 uM measured after 8 hrs by flow cytometry; format: functional, Cricetulus griseus
Method in brief: (§1)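 CHO cells stably expressing GFP-LC3 (selected in 1 mg/mL G418, maintained in DMEM/10% FBS with 800 μg/mL G418) were grown overnight. They were then treated in triplicate at 10, 25 or 50 μM for 8 h, with 20 μM curcumin as the positive control, alone or with 0.1 μM bafilomycin A1. Cells were trypsinised, washed, saponin-permeabilised, and fluorescence at 488 nm read by flow cytometry (>15,000 events).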

CHO [2] = assay: Induction of autophagy in CHO cells expressing GFP-LC3 assessed as GFP-LC3-2 accumulation at 25 uM measured after 8 hrs in presence of bafilomycin A1 by flow cytometry; format: functional, cell-based; conditions: Cricetulus griseus; method in brief: as §1
MIN6 [3] = assay: Protective activity against palmitic acid-induced injury in mouse MIN6 cells assessed as increase in cell proliferation at 1 uM measured after 24 hrs by CCK8 assay; format: functional
Method in brief: (§2)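 Mouse MIN6 β-cells were kept in DMEM (25 mM glucose, 50 μM β-mercaptoethanol, 10% FBS) and grown 24 h on poly-L-lysine to 80–90% confluency. They were then exposed 24 h in serum-free DMEM to 0.4 mM palmitic acid (final) plus compound in 0.1% DMSO (final); liraglutide was the reference. Read-out was CCK-8 absorbance at 450 nm, blank-corrected. Proliferation (%) = (OD sample − OD model)/OD model × 100.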

MIN6 [4] = assay: Protective activity against palmitic acid-induced injury in mouse MIN6 cells assessed as increase in cell proliferation measured after 24 hrs by CCK8 assay; format: functional, cell-based; method in brief: as §2
MIN6 [5] = assay: Protective activity against palmitic acid-induced injury in mouse MIN6 cells assessed as increase in cell proliferation at 10 uM measured after 24 hrs by CCK8 assay; format: functional; method in brief: as §2
MIN6 [6] = assay: Protective activity against palmitic acid-induced injury in mouse MIN6 cells assessed as increase in cell proliferation at 5 uM measured after 24 hrs by CCK8 assay; format: functional; method in brief: as §2
CHO [7] = assay: Induction of autophagy in CHO cells expressing GFP-LC3 assessed as GFP-LC3-2 accumulation at 20 uM measured after 8 hrs by flow cytometry relative to control; format: functional, Cricetulus griseus
Method in brief: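 CHO cells stably expressing GFP-LC3 (clones selected in 1 mg/mL G418) were kept in DMEM with 10% FBS and 800 μg/mL G418, seeded in 24-well plates and grown overnight. They were treated in triplicate for 8 h, with untreated cells as blank and 20 μM curcumin as positive control. Cells were trypsinized, washed with PBS then 0.1% saponin/PBS, and fluorescence at 488 nm was read by flow cytometry (>15,000 events).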

MIN6 [8] = assay: Protective activity against palmitic acid-induced injury in mouse MIN6 cells assessed as increase in cell proliferation at 5 and 10 uM measured after 24 hrs by CCK8 assay relative to DMSO control; format: functional
Method in brief: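 MIN6 mouse β cells grown in DMEM (25 mM glucose, 10% FBS, β-mercaptoethanol) on poly-L-lysine plates to 80−90% confluency, then exposed 24 h in serum-free DMEM to 0.4 mM palmitic acid (final) plus compound in 0.1% DMSO (final). CCK-8 absorbance read at 450 nm, with compound-only blanks. Proliferation change = (OD sample − OD model)/OD model × 100.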

CO[C@H]1C[C@H](O[C@@H]2[C@@H](C)O[C@@H](O[C@H]3[C@@H](O)C[C@H](O[C@H]4CC[C@]5(C)[C@H]6C[C@@H](OC(=O)/C=C/C=C/c7ccccc7)[C@@]7(C)[C@](O)(CC[C@@]7(O)[C@H](C)O)[C@]6(O)C[C@@H](O)[C@@]5(O)C4)O[C@@H]3C)C[C@H]2OC)O[C@H](C)[C@H]1O[C@H]1C[C@@H](OC)[C@H](O)[C@@H](C)O1
fold change (FC) (CHO [1]): 1.3
Activity (CHO [2]): Active

CO[C@H]1C[C@H](O[C@H]2[C@@H](O)C[C@H](O[C@H]3CC[C@]4(C)[C@H]5C[C@@H](OC(=O)/C=C/C=C/c6ccccc6)[C@@]6(C)[C@](O)(CC[C@@]6(O)[C@H](C)O)[C@]5(O)C[C@H](O)[C@@]4(O)C3)O[C@@H]2C)O[C@H](C)[C@H]1O[C@H]1C[C@@H](OC)[C@H](O)[C@@H](C)O1
fold change (FC) (CHO [1]): 3.1
Activity (CHO [2]): Active

C[C@H](O)[C@]1(O)CC[C@@]2(O)[C@]1(C)[C@H](OC(=O)/C=C/C=C/c1ccccc1)C[C@@H]1[C@@]3(C)CC[C@H](O)C[C@]3(O)[C@H](O)C[C@]12O
Activity (MIN6 [3]): -3.1%
Activity (MIN6 [4]): Dose-dependent effect
Activity (MIN6 [5]): 8.8%
Activity (MIN6 [6]): 4.2%

COc1cc(/C=C/C(=O)CC(=O)/C=C/c2ccc(O)c(OC)c2)ccc1O [CURCUMIN]
fold change (FC) (CHO [7]): 1.7

CO[C@H]1C[C@H](O[C@H]2[C@@H](O)C[C@H](O[C@H]3CC[C@]4(C)[C@H]5C[C@@H](OC(=O)/C=C/C=C/c6ccccc6)[C@@]6(C)[C@](O)(CC[C@@]6(O)[C@H](C)O)[C@]5(O)C[C@@H](O)[C@@]4(O)C3)O[C@@H]2C)O[C@H](C)[C@H]1O[C@H]1C[C@@H](OC)[C@H](O)[C@@H](C)O1
fold change (FC) (CHO [1]): 2.5
Activity (CHO [2]): Active

C[C@H](O)[C@]1(O)CC[C@@]2(O)[C@]1(C)[C@H](OC(=O)/C=C/C=C/c1ccccc1)C[C@@H]1[C@@]3(C)CC[C@H](O[C@H]4C[C@H](O)[C@H](O)[C@@H](C)O4)C[C@]3(O)[C@H](O)C[C@]12O
Activity (MIN6 [3]): 1.5%
Activity (MIN6 [4]): Dose-dependent effect
Activity (MIN6 [5]): 11.2%
Activity (MIN6 [6]): 4%

CO[C@H]1C[C@H](O[C@H]2[C@@H](O)C[C@H](O[C@H]3CC[C@]4(C)[C@H]5C[C@@H](OC(=O)/C=C/C=C/c6ccccc6)[C@@]6(C)[C@](O)(CC[C@@]6(O)[C@H](C)O)[C@]5(O)C[C@@H](O)[C@@]4(O)C3)O[C@@H]2C)O[C@H](C)[C@H]1O
Activity (MIN6 [3]): 0.2%
fold change (FC) (CHO [1]): 2.1
Activity (MIN6 [4]): Dose-dependent effect
Activity (MIN6 [5]): 87.7%
fold change (FC) (MIN6 [8]): 2
Activity (CHO [2]): Active
Activity (MIN6 [6]): 81.7%

CCCCCCCCCCCCCCCC(=O)N[C@@H](CCC(=O)NCCCC[C@H](NC(=O)[C@H](C)NC(=O)[C@H](C)NC(=O)[C@H](CCC(N)=O)NC(=O)CNC(=O)[C@H](CCC(=O)O)NC(=O)[C@H](CC(C)C)NC(=O)[C@H](Cc1ccc(O)cc1)NC(=O)[C@H](CO)NC(=O)[C@H](CO)NC(=O)[C@@H](NC(=O)[C@H](CC(=O)O)NC(=O)[C@H](CO)NC(=O)[C@@H](NC(=O)[C@H](Cc1ccccc1)NC(=O)[C@@H](NC(=O)CNC(=O)[C@H](CCC(=O)O)NC(=O)[C@H](C)NC(=O)[C@@H](N)Cc1cnc[nH]1)[C@@H](C)O)[C@@H](C)O)C(C)C)C(=O)N[C@@H](CCC(=O)O)C(=O)N[C@@H](Cc1ccccc1)C(=O)N[C@H](C(=O)N[C@@H](C)C(=O)N[C@@H](Cc1c[nH]c2ccccc12)C(=O)N[C@@H](CC(C)C)C(=O)N[C@H](C(=O)N[C@@H](CCCNC(=N)N)C(=O)NCC(=O)N[C@@H](CCCNC(=N)N)C(=O)NCC(=O)O)C(C)C)[C@@H](C)CC)C(=O)O [LIRAGLUTIDE]
Activity (MIN6 [3]): 19.1%

— ChEMBL document CHEMBL4477181, “Bioactive Octahydroxylated C21 Steroids from the Root Bark of Lycium chinense” (2016)
